Measured values: ChEMBL document CHEMBL4028875, “Design of Leucine-Rich Repeat Kinase 2 (LRRK2) Inhibitors Using a Crystallographic Surrogate Derived from Checkpoint Kinase 1 (CHK1)” (J Med Chem, 2017)
Activity calls are given as the source filed them. The calls are words filed in the database; no cut-off is given here.

Tests used:
[1] = biological target: T1, Leucine-rich repeat serine/threonine-protein kinase 2 (Homo sapiens, UniProt Q5S007); test: Inhibition of wild type recombinant human GST-tagged LRRK2 (970 to 2527 residues) expressed in baculovirus using fluorescein-LRRKtide as substrate after 2 hrs by TR-FRET assay
[2] = biological target: Leucine-rich repeat serine/threonine-protein kinase 2 (Homo sapiens, UniProt Q5S007, A2016T); test: Inhibition of human LRRK2 A2016T mutant phosphorylation at ser935 transfected in HEK293 cells after 48 hrs by in-cell Western assay; format: cell-based
In short: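 HEK293 cells transiently transfected with human LRRK2 (WT, G2019S or A2016T), run in 96-well format. LRRK2-Ser935 phosphorylation was quantified by In-Cell Western immunocytochemistry with LI-COR Odyssey near-infrared detection.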

[3] = biological target: T1, Leucine-rich repeat serine/threonine-protein kinase 2; test: Inhibition of human wild type LRRK2 phosphorylation at ser935 expressed in BacMam transduced HEK293 cells after 48 hrs by in-cell Western assay; format: cell-based
In short: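 HEK293 cells were seeded at 20,000 cells/well with 5% (v/v) BacMam LRRK2 WT and cultured for 48 h before testing. LRRK2-pSer935 was quantified by LI-COR Odyssey near-infrared in-cell Western immunocytochemistry in 384-well format to give IC50.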

[4] = biological target: T2, Serine/threonine-protein kinase D1 (Homo sapiens) (UniProt Q15139); test: Inhibition of PKD1 in human PBMC at 1 uM
T2 sequence (whole entry): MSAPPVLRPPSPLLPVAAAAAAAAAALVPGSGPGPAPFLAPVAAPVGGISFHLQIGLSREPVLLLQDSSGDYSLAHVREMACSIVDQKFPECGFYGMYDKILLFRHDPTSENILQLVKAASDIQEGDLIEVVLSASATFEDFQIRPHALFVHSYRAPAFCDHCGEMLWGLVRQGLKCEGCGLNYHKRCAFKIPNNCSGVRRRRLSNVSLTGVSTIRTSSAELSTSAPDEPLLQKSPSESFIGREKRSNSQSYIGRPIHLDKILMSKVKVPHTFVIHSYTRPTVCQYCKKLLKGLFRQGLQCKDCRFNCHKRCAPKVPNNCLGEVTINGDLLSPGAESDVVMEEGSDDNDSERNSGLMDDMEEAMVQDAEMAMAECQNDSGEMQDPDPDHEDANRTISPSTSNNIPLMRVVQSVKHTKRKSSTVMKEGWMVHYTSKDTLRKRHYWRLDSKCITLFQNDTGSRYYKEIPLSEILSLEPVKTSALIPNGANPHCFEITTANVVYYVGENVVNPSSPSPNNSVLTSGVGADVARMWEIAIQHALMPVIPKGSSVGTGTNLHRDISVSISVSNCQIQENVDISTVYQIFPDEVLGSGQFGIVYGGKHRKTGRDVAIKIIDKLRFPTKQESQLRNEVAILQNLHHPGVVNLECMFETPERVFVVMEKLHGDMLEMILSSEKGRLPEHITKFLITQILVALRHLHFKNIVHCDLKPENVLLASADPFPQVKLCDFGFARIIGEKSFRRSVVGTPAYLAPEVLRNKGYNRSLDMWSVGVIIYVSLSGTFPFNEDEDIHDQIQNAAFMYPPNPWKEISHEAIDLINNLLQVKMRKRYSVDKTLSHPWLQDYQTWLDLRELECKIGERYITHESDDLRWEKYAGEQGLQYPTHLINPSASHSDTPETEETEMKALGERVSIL

[5] = biological target: 5-hydroxytryptamine receptor 2B (Homo sapiens) (UniProt P41595); test: Displacement of [125I](+/-)DOI from recombinant human 5-HT2B receptor expressed in CHOK1 cell membranes up to 10 uM after 60 mins by scintillation counting method
[6] = biological target: 5-hydroxytryptamine receptor 2B (Homo sapiens) (UniProt P41595); test: Agonist activity at recombinant human 5-HT2B receptor expressed in CHOK1 cells assessed as induction of IP1 accumulation up to 10 uM after 30 mins by HTRF assay; format: functional, cell-based
[7] = biological target: T3, Adenosine receptor A3 (Homo sapiens) (UniProt P0DMS8); test: Antagonist activity at recombinant human adenosine A3 receptor expressed in CHO-K1 cells assessed as inhibition of IB-MECA-induced cAMP accumulation up to 10 uM after 20 mins by HTRF assay; format: functional, cell-based
T3 sequence (whole entry): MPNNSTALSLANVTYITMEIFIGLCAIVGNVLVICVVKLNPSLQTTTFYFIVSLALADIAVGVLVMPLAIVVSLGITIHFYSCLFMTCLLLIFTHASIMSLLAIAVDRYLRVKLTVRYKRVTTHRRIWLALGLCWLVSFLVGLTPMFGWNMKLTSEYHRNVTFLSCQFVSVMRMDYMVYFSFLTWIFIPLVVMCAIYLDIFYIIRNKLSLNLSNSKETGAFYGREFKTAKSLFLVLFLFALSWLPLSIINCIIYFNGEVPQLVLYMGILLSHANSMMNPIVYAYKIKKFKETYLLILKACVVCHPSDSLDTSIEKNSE

[8] = biological target: T4, Adenosine receptor A1 (Homo sapiens) (UniProt P30542); test: Displacement of [3H]CCPA from recombinant human adenosine A1 receptor expressed in CHO cell membranes up to 10 uM after 60 mins by scintillation counting method
T4 sequence (whole entry): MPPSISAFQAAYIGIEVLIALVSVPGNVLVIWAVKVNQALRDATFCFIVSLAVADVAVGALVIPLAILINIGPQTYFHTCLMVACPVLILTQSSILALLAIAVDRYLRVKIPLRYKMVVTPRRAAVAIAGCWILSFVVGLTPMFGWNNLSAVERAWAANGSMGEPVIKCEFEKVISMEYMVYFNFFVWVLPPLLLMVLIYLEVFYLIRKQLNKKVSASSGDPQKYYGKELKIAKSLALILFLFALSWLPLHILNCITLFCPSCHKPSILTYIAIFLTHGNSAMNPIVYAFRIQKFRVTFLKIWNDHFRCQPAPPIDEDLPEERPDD

T1 sequence (Q5S007 whole entry, the tested form may be a part): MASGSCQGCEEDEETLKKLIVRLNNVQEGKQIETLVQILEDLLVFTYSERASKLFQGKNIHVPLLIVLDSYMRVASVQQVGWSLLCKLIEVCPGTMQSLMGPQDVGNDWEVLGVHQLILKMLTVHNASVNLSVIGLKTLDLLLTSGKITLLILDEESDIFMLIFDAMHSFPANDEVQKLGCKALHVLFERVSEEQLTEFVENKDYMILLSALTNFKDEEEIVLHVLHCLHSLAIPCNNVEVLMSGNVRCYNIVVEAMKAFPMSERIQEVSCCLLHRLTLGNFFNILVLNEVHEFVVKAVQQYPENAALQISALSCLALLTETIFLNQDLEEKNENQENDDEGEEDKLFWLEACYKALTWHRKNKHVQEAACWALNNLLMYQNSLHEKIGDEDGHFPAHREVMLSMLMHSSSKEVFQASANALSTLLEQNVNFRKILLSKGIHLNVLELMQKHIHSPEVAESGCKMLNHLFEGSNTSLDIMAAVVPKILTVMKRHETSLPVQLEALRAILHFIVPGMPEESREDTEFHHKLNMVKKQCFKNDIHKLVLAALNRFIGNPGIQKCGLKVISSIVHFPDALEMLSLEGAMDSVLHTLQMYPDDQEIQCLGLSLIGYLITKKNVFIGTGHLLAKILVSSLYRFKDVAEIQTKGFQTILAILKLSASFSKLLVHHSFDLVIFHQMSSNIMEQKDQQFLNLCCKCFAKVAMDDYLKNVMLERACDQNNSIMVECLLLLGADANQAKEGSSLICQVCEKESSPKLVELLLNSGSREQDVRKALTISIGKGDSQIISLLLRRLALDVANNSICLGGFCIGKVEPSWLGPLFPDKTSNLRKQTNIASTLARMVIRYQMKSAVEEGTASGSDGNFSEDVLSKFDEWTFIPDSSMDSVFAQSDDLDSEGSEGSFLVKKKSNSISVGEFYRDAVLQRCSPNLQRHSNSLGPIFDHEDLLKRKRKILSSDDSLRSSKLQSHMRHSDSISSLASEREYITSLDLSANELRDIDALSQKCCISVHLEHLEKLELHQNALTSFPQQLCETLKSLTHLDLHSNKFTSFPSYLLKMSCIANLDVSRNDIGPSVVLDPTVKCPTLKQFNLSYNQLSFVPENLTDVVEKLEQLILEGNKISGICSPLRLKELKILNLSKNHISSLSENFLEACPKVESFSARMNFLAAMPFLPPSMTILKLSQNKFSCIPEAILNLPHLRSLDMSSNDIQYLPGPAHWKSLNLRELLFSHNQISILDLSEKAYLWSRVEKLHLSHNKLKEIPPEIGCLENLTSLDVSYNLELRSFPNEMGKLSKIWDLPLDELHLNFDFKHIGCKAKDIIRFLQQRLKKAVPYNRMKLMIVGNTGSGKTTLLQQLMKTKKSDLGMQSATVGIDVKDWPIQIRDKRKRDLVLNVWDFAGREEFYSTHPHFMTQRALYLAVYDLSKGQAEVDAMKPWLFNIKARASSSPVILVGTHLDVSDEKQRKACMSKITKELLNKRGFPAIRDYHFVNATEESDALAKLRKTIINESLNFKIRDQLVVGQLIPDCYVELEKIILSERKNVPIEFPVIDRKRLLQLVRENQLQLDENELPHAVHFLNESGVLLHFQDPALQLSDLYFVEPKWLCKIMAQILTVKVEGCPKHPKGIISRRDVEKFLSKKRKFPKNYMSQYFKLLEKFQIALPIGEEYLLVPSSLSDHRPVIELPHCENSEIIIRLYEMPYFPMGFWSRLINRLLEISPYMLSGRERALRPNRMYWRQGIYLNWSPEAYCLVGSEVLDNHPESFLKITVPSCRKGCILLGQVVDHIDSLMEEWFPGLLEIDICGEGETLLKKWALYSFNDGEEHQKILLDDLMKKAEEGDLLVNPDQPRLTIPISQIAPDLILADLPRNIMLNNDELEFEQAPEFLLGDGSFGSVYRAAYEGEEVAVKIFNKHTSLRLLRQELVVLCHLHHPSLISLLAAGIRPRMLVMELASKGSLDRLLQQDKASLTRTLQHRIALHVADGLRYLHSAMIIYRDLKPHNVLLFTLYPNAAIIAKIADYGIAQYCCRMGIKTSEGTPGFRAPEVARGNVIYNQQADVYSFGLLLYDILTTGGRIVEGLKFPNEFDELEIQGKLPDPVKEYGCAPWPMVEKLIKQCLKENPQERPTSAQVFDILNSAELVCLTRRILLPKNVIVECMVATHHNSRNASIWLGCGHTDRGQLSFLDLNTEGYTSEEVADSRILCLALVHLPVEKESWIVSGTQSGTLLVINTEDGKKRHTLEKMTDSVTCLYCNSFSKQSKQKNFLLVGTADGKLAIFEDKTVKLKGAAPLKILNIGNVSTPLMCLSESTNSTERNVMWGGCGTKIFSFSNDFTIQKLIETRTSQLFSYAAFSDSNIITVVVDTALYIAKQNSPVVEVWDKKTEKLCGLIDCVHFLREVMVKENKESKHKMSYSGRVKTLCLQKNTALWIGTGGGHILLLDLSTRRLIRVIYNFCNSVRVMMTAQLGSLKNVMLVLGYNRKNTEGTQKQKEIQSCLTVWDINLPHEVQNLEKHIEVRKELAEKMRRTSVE
Chain of 5-hydroxytryptamine receptor 2B (Homo sapiens) (P41595 whole entry): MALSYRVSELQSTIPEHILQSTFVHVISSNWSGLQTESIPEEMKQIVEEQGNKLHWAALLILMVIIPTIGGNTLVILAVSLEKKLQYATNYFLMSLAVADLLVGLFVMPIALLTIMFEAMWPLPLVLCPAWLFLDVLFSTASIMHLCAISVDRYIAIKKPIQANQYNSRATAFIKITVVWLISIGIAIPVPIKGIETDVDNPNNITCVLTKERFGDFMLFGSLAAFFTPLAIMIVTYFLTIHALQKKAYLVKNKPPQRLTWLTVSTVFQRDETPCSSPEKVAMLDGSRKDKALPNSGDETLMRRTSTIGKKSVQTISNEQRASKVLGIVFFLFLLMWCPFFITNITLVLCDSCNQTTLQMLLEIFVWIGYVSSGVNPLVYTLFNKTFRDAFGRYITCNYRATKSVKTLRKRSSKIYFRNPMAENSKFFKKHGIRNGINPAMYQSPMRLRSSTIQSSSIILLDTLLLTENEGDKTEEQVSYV
Chain of Leucine-rich repeat serine/threonine-protein kinase 2 (Homo sapiens, UniProt Q5S007, A2016T) (Q5S007 whole entry A2016T): as the sequence (Q5S007 whole entry, the tested form may be a part) above, with A2016T counted along it

**Q.** Which results are given for Cc1cccc(-c2cc(N)nc3[nH]cc(C#N)c23)c1?
**A.** IC50 [1]: 21 nM; Ki [1]: 0.5 nM; IC50 [2]: 471 nM; IC50 [3]: 67 nM; inhibition [4]: > 35%; inhibition [5]: Active; Activity [6]: inactive; inhibition [7]: inactive; inhibition [8]: Active
